Screening data as filed in PubChem BioAssay.
Hits are enriched below; roughly 3.2% of the tested compounds scored in any of these assays.
MEKK2 mut-MEK5 – signal of MEK5 binding to mutant human MEKK2 PB1 domain; 290,000 tested, 0.35% active; bead flow cytometry, Alexa488-MEK5 binding to MEKK2 mutant; percent response, % at 10 µM; in the data active = percent response above about 24%, passing the limit was not always enough
MEKK3 PB1 HTS – modulators (inhibitors or enhancers) of MEK5 binding to human MEKK3 PB1 domain | Q99759 | bead-based flow cytometry, Alexa488-MEK5 binding to MEKK3; actives lie on both sides; 0 = blocked by unlabeled MEK5, 100 = vehicle | binding response (% of control), % at 10 µM | 290,000 tested, 1.4% active | AID 1529;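 active = binding response more than 3 SD above or below the average of its plate-row segment, actives on both sides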;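 also: Alexa488 bead fluorescence after subtracting the streptavidin-only scavenger bead signal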
Target sequence (Q99759 whole entry, looked up, the tested form may be a part): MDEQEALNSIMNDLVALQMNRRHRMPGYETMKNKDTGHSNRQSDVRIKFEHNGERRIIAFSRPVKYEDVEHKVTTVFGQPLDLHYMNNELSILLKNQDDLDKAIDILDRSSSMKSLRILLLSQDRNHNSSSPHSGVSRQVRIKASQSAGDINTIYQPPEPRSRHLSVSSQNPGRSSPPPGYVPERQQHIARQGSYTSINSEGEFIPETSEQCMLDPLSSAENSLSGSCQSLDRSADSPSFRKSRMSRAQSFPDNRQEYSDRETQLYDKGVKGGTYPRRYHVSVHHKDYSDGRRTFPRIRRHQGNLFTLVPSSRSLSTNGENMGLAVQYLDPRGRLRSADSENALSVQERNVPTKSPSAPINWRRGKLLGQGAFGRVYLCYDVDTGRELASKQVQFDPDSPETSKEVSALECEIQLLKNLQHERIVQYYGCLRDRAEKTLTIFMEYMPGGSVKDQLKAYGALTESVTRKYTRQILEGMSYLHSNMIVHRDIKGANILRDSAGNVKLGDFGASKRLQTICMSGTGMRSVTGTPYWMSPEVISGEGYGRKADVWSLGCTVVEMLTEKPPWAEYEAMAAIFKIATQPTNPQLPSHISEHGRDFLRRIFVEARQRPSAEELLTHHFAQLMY
Apaf1 inhib – blocks human Apaf-1 apoptosome activity. O14727. reconstituted apoptosome caspase-3 activity, DEVD-Rh110 fluorescence. inhibition, % at 20 µM. 330,000 tested, 0.71% active. AID 489030; active = inhibition of at least 40% at 20 µM;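 also: plate controls were DMSO wells for no effect and DEVD-CHO caspase inhibitor wells for full effect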
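Material: reconstituted apoptosome with Apaf-1, cytochrome c, caspase-9, procaspase-3, dATP / Buffer or medium: pH 7.5 Hepes buffer with CHAPS, BSA, DTT / Also added: cytochrome c with DEVD-Rh110 / Schedule: compound with Apaf-1, dATP, procaspase-3 30 min, then 50 min reaction, room temperature / Technique: rhodamine 110 fluorescence at Ex 480/Em 540 nm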
MEKK2 WT-MEK5 – raises or lowers MEK5 binding to wildtype human MEKK2 PB1 domain. bead flow cytometry, Alexa488-MEK5 binding to MEKK2 WT; actives lie on both sides. Q9Y2U5. 290,000 tested, 1.1% active. AID 1531. binding response (% of control), % at 10 µM; in the data active = binding response below about 67% or above about 130%
UBC13 polyUb – inhibitors of human UBC13 polyubiquitin chain formation. TR-FRET. P61088. inhibition, % at 20 µM. AID 485273. 330,000 tested, 0.47% active; in the data active = inhibition above about 45%, passing the limit was not always enough
Pemphigus Ab inh – human desmoglein-3 autoantibody binding inhibition; P32926; DSG3-coupled beads, scFv-anti-DSG3-GFP binding, flow cytometry; hits give low values; binding (percent of control), % at 10 µM; 310,000 tested, 0.48% active; AID 588358;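 active = binding more than 3 SD below its plate's average and above zero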;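 also: hits lower antibody fragment binding to DSG3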
The depositor's hits bear a star; u = inconclusive; x = no result shown.

SMILES	MEKK2 mut-MEK5	MEKK3 PB1 HTS	Apaf1 inhib	MEKK2 WT-MEK5	UBC13 polyUb	Pemphigus Ab inh
C=CCn1c(=O)/c(=C/c2ccc(Cl)cc2)s/c1=C(\C#N)c1nnc2n1CCCCC2	x	x	x	x	x	96
O=C1c2c(O)ccc(O)c2C(=O)c2c(NCCNCCO)ccc(NCCNCCO)c21	x	x	78*	x	34	101
COc1ccc(-c2cnc(N)n2CC2CCCO2)cc1 (stereo not drawn)	3	97	-1	-6.0*	10	x
Cc1ccc(CSc2nnc(Nc3ccc(C)cc3)s2)cc1	2	101	11	104	0	67*
NC(=S)N=Nc1c(O)[nH]c2ccc(F)cc12	20	108	7	99	50*	100
O=C(COC(=O)c1cc(S(=O)(=O)N2CCCCC2)ccc1N1CCOCC1)c1ccc(F)cc1	x	x	19	x	0	100
Cc1ccc(C(=O)N/C(=C\c2cn(C)c3ccccc23)C(=O)NCCCN2CCOCC2)cc1	-1	96	-3	100	-2	103
C/C=C\C=C/C(=O)Nc1cccc(C2=NOC3(C2)C[C@@H](C(N)=O)N(C(=O)/C=C/C=C\C)C3)c1 (stereo partly drawn)	-8	98	-15	89	7	68*
COc1cc(Cl)c(NC2=CC(=O)C(=O)c3ccccc32)c(OC)c1	x	x	92*	x	-284	95
O=C(CN(C1CCCCC1)C1CCCCC1)N1CCc2ccccc2C1	0	96	17	95	15	41*
COc1ccccc1C(=O)N/C(=C\c1ccc(Br)cc1)C(=O)NCCCO	-3	98	-9	103	10	97
CCC1CCCCN1CCCNC(=O)c1cc2c(=O)oc3ccc(C)cc3c2s1 (stereo not drawn)	14	102	18	153*	24	118
CCOc1ccc(NCCC(O)c2ccc(F)cc2)cc1 (stereo not drawn)	-14	92	11	94	2	106
CN(C(=O)Cn1cc(C(F)(F)F)cc(Cl)c1=O)C1CCS(=O)(=O)C1 (stereo not drawn)	x	x	0	x	-3	96
COc1ccc(-c2oc3ccc(-c4cc(OC)c(OC)c(OC)c4)cc3c2-c2ccc(OC)nc2)cc1	-5	102	16	96	u	92
Cc1ccc(C(=O)N[C@@H](C)CN2C3=NC[C@H](C(C)C)N3C[C@H]2Cc2ccc(O)cc2)cc1Br	21	105	15	128	42	110
O=[N+]([O-])c1cc(S(=O)(=O)O)cc([N+](=O)[O-])c1NN(c1ccccc1)c1ccccc1	8	108	14	100	-17	92
CCCn1nc(C(=O)Nc2nnc(CC)s2)c2ccccc2c1=O	7	98	-10	-5.0*	0	103
C[C@H](CO)N1C[C@H](C)[C@@H](CN(C)S(=O)(=O)c2ccc(-n3cccn3)cc2)OCc2cn(nn2)CCCC1=O	x	x	x	x	x	99
CC(C)=C(C#N)c1nc2ccccc2s1	2	100	-9	102	6	127
CCCOc1ccc(N)cc1N	x	x	91*	x	-50	98
Cc1ccc(NC(=O)Nc2ccc3c(c2)OCO3)nc1	1	102	-2	98	9	6.9*
COc1ccc(C(=O)C2CCN(C(=S)NCCc3ccc(OC)c(OC)c3)CC2)cc1	-5	99	19	93	-1	-9.4*
CN1/C(=C\C=C2/SC(=S)N(CC(=O)O)C2=O)C(C)(C)c2ccccc21	880*	145*	21	805*	-315	117
Cc1ccccc1N1CCN(C2CCCN(C(=O)CCn3cnnn3)C2)CC1 (stereo not drawn)	6	97	8	104	6	105
COc1ccc2c(C(=O)CN3CCN(c4ccccc4)CC3)c[nH]c2c1	67*	107	2	33*	-11	117
CN1C(C(=O)NCc2cccc(Br)c2)CC2Cn3c(nc4cc5ccccc5cc43)C21 (stereo not drawn)	5	107	15	102	11	91*
CCCCCCCc1ccc(C2NC(=S)NC3=C2C(=O)c2ccccc23)cc1 (stereo not drawn)	2	111	44*	105	-35	x
CCN(CC(=O)NCc1cccs1)C(=O)C1CC(=O)N(c2ccc(OC)cc2OC)C1 (stereo not drawn)	x	x	51*	x	-1	77
